Assay results taken from ChEMBL document CHEMBL4842338, “System-oriented optimization of multi-target 2,6-diaminopurine derivatives: Easily accessible broad-spectrum antivirals active against flaviviruses, influenza virus and SARS-CoV-2” (Eur J Med Chem, 2021).
Activity calls are given as the source filed them. The calls are words filed in the database; no cut-off is given here.

Key:
Influenza A virus [1] = test: Antiviral activity against Influenza A Puerto Rico/8/34/H1N1 infected in human A549 cells assessed as reduction in viral protein expression at 20 uM treated for 2 to 6 hrs post infection and measured following infection of MDCK cells with supernatant for 24 hrs by time-of-addition assay; format: functional, organism-based; conditions: A/Puerto Rico/8/1934(H1N1), time 2-6 hrs
[2] = Selectivity index, ratio of CC50 for human Huh-7 cells to IC50 for Dengue virus serotype 2 New Guinea C infected in pre-seeded Huh-7 cells assessed as inhibition of viral replication incubated for 72 hrs by immunodetection based secondary yield reduction assay; format: toxicity, cell-based; conditions: read-out: Selectivity Index
[3] = Selectivity index, ratio of CC50 for human Huh-7 cells to IC50 for Dengue virus serotype 2 New Guinea C infected in pre-seeded Huh-7 cells assessed as inhibition of viral replication incubated for 72 hrs by immunodetection based plaque reduction assay; format: toxicity, cell-based; conditions: read-out: Selectivity Index
Zika virus [4] = test: Antiviral activity against Zika virus H/PF/2013 infected in pre-seeded Huh-7 cells assessed as inhibition of viral replication incubated for 72 hrs by immunodetection based direct yield reduction assay; format: functional, organism-based; conditions: H/PF/2013, Huh-7, 72 h
How it was run: (§1)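 Direct yield reduction in Huh7 cells (7000/well), infected with 50 TCID₅₀ of DENV or ZIKV, or 25 TCID₅₀ of WNV. Adsorption 1 h at 37 °C, then virus removed and serial compound dilutions added. Incubated 72 h (DENV, ZIKV) or 48 h (WNV). Viral antigen immunodetected on the monolayer. IC₅₀ by non-linear regression, mean of three experiments. SI = CC₅₀ (Huh7, CellTiter-Glo luminescence)/IC₅₀.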

Zika virus [5] = test: Antiviral activity against Zika virus H/PF/2013 infected in pre-seeded Huh-7 cells assessed as inhibition of viral replication incubated for 72 hrs by immunodetection based plaque reduction assay; format: functional, organism-based; conditions: H/PF/2013, Huh-7, 72 h
[6] = Selectivity index, ratio of CC50 for human Huh-7 cells to IC50 for Zika virus H/PF/2013 infected in pre-seeded Huh-7 cells assessed as inhibition of viral replication incubated for 72 hrs by immunodetection based direct yield reduction assay; format: toxicity, cell-based; conditions: read-out: Selectivity Index; how it was run: as §1
[7] = Selectivity index, ratio of CC50 for human Huh-7 cells to IC50 for Zika virus H/PF/2013 infected in pre-seeded Huh-7 cells assessed as inhibition of viral replication incubated for 72 hrs by immunodetection based plaque reduction assay; format: toxicity, cell-based; conditions: read-out: Selectivity Index
[8] = Selectivity index, ratio of CC50 for human Huh-7 cells to IC50 for West Nile virus lineage 1 (Italy/2009) infected in pre-seeded Huh-7 cells assessed as inhibition of viral replication incubated for 48 hrs by immunodetection based plaque reduction assay; format: toxicity, cell-based; conditions: read-out: Selectivity Index
MDCK = test: Cytotoxicity against MDCK cells assessed as reduction in cell viability measured after 24 hrs by MTT assay; format: cell-based, Canis lupus familiaris; conditions: dog, mdck, 24 h
Influenza A virus [9] = test: Antiviral activity against Influenza A Puerto Rico/8/34/H1N1 infected in human A549 cells assessed as inhibition of hemagglutinin expression at 20 uM treated immediately after infection for 2 to 6 hrs followed by maintaining cells in fresh medium without compound for 24 hrs followed by infecting monolayer MDCK cells with supernatant for 24 hrs by time-of-addition assay; format: functional, organism-based; conditions: A/Puerto Rico/8/1934(H1N1), time 2-6 hrs
How it was run: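 A549 cells infected with PR8 H1N1 received 20 μM compound immediately after adsorption for 2, 4 or 6 h, then fresh medium to 24 h; supernatants infected fresh MDCK for 24 h; anti-HA in-cell western; RFU % vs untreated infected; 4 replicates from two experiments.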

Influenza A virus [10] = test: Antiviral activity against Influenza A virus (A/parrot/Ulster/73(H7N1)) infected in human A549 cells assessed as reduction in viral protein expression at 20 uM pretreated for 2 hrs followed by staining with anti-Flu antibody observed at 24 hrs post infection by In-cell western assay; format: functional, organism-based
Caco-2 = test: Cytotoxicity against human Caco2 cells infected with SARS-COV-2 assessed as reduction in cell viability by celltiter-glo luminescent cell viability assay; format: cell-based
How it was run: (§2)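 Compound-exposed cells assessed by CellTiter-Glo luminescence versus DMSO control; CC50 from dose-response.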

[11] = Selectivity index, ratio of CC50 for African green monkey Vero E6 cells infected with SARS-COV-2 to IC50 for SARS-COV 2 infected in monkey Vero E6 cells; format: toxicity, cell-based, Vero C1008; conditions: read-out: Selectivity Index
Calu-3 = test: Cytotoxicity against human Calu-3 cells infected with SARS-COV-2 by celltiter-glo luminescent cell viability assay; format: cell-based; conditions: calu-3; how it was run: as §2
[12] = Selectivity index, ratio of CC50 for human Calu-3 cells infected with SARS-COV-2 to IC50 for SARS-COV 2 infected in human Calu-3 cells; format: toxicity, cell-based; conditions: read-out: Selectivity Index
SARS-CoV-2 = test: Antiviral activity against SARS-COV 2 infected in quadruplicate Vero E6 cells with DYRA supernatant assessed as reduction in viral replication at 20 uM; format: functional; conditions: Severe acute respiratory syndrome coronavirus 2, Vero C1008
[13] = Inhibition of DENV NS5-MTase domain using GpppA2'OMe-RNA74 as a substrate incubated for 30 mins by filter binding assay; parameters: species or system dengue virus type 2; conditions: read-out: IC50
How it was run: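 MTase (1 μM) incubated with increasing inhibitor in 40 mM Tris-HCl pH 7.5, 5 mM DTT, 10 μM AdoMet ([3H]-labelled), 0.5 μM GpppA2′OMe-RNA74 substrate, 30 °C for 30 min; stopped in ice-cold 100 μM AdoHcy; DEAE filter binding, scintillation counting.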

Huh-7 = test: Effect on formation of DENV replication complex in human Huh-7 cells assessed as reduction in expression of NS5 at 50 uM measured after 8 to 24 hrs by DAPI staining based confocal microscopy analysis; format: functional, cell-based; conditions: time 8-24 hrs
How it was run: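 Huh-7 cells (1 × 10⁴) on coverslips infected with DENV-2 (MOI 0.05), treated (100 or 50 μM as listed), fixed in 4% paraformaldehyde at 8, 12, 16, 24 h; anti-NS3/anti-NS5 with Alexa 488/568 secondaries, DAPI; confocal, 5 random fields at 40×; % positive cells; 2-way ANOVA with Dunnett.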

[14] = molecular target: Src (Proto-oncogene tyrosine-protein kinase Src) (Homo sapiens, UniProt P12931); test: Inhibition of human recombinant N terminal His6 tagged full length Src assessed as residual activity at 5 uM using KVEKIGEGTYGVVYK as a substrate in the presence of NP-40 incubated for 10 mins by scintillation counting analysis relative to control; conditions: probe KVEKIGEGTYGVVYK, read-out: Activity
Src (Proto-oncogene tyrosine-protein kinase Src), sequence (P12931 2-536 limits assumed): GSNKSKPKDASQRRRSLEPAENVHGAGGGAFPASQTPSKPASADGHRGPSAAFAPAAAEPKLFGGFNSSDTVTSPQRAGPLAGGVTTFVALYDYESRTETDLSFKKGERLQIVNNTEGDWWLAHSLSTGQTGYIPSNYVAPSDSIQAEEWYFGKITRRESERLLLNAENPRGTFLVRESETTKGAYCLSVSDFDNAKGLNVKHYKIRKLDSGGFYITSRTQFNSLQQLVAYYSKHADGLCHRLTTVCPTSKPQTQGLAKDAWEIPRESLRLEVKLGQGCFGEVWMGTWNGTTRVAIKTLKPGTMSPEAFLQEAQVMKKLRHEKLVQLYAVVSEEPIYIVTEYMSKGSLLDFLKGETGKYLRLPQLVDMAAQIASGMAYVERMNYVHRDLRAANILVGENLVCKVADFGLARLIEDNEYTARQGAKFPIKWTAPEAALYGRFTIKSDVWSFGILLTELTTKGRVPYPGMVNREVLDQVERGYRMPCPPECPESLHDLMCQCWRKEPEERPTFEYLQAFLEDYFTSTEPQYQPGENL
How it was run: (§3)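 Compounds at fixed 5 μM; 10–50 ng kinase, substrate and NP-40/BSA per supplementary table, 10 μL at 30 °C for 10 min in low-binding tubes. Reactions spotted on filter, dried, scintillation counted. Mean ± SD of two independent experiments.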

[15] = molecular target: Fyn (Tyrosine-protein kinase Fyn) (Homo sapiens, UniProt P06241); test: Inhibition of human recombinant N terminal His6 tagged full length Fyn assessed as residual activity at 5 uM using […] as a substrate in the presence of NP-40 incubated for 10 mins by scintillation counting analysis relative to control; conditions: probe […], read-out: Activity; how it was run: as §3
Fyn (Tyrosine-protein kinase Fyn), sequence (P06241 whole entry): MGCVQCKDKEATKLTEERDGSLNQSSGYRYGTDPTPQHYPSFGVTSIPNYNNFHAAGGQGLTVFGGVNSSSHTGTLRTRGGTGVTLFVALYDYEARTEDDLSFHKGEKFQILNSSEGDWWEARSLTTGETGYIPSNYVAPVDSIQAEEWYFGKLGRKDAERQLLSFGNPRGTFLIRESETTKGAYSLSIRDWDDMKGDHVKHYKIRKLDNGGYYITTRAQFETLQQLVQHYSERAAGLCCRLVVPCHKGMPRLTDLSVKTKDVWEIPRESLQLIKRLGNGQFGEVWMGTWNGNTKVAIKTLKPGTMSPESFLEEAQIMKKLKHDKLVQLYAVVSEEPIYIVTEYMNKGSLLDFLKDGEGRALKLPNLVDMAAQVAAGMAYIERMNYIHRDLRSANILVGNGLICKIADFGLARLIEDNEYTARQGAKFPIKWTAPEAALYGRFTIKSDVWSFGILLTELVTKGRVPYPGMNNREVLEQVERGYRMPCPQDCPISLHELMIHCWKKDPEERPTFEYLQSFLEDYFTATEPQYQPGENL

FC(F)(F)c1cccc(Nc2nc(NCCOc3ccccc3)nc3[nH]cnc23)c1
Activity (Influenza A virus [1]): Active | selectivity ratio at 72 h [2]: 77 | selectivity ratio at 72 h [3]: 222 | IC50 (Zika virus [4]): 0.8 µM | IC50 (Zika virus [5]): 0.5 µM | selectivity ratio at 72 h [6]: 250 | selectivity ratio at 72 h [7]: 400 | selectivity ratio at 48 h [8]: 51 | CC50 (MDCK): 77 µM | Activity (Influenza A virus [9]): Active | Activity (Influenza A virus [10]): Active | CC50 (Caco-2): 81.3 µM | selectivity ratio [11]: 4 | CC50 (Calu-3): 120 µM | selectivity ratio [12]: 240 | inhibition at 20 µM (SARS-CoV-2): 91.9% | IC50 [13]: 112 µM | Activity (Huh-7): Active | activity at 10 min, 5 µM [14]: 47% | activity at 10 min, 5 µM [15]: > 98%
